According to ChEMBL document CHEMBL3272012, “5-(Tetradecyloxy)-2-furancarboxylic acid and related hypolipidemic fatty acid-like alkyloxyarylcarboxylic acids” (J Med Chem, 1977):

What was measured:
Rattus norvegicus [1] = assay: Hypolipidemic activity in Wistar rat assessed as reduction in plasma cholesterol level at 441 umol/kg/day administered through diet for 4 days; assay type: functional; conditions: 96 h
Procedure, shortened: (§1)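 Young male Wistar rats, 170-190 g initial weight, groups of six, given compound mixed thoroughly into Purina Lab Chow ad libitum for 4 or 10 days as stated. Daily dose calculated from food consumption and body weight. Bled by cardiac puncture at end of treatment; plasma cholesterol measured by automated procedure. Expressed as percent reduction versus simultaneous untreated control group; Student's t test.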

Rattus norvegicus [2] = assay: Hypolipidemic activity in Wistar rat assessed as reduction in plasma triglyceride level at 441 umol/kg/day administered through diet for 4 days; assay type: functional; conditions: 96 h
Rattus norvegicus [3] = assay: Increase in cholesterol level in Wistar rat liver at 441 umol/kg/day administered through diet for 4 days; assay type: ADME, organism-based; conditions: in vivo, po, 96 h
Rattus norvegicus [4] = assay: Increase in liver weight in Wistar rat at 441 umol/kg/day administered through diet for 4 days; assay type: ADME, organism-based; conditions: in vivo, po, 96 h
Rattus norvegicus [5] = assay: Increase in cholesterol level in Wistar rat liver at 422 umol/kg/day administered through diet for 4 days; assay type: ADME, organism-based; conditions: in vivo, po, 96 h
Rattus norvegicus [6] = assay: Hypolipidemic activity in Wistar rat assessed as reduction in plasma triglyceride level at 422 umol/kg/day administered through diet for 4 days; assay type: functional; conditions: 96 h
Rattus norvegicus [7] = assay: Increase in liver weight in Wistar rat at 422 umol/kg/day administered through diet for 4 days; assay type: ADME, organism-based; conditions: in vivo, po, 96 h
Rattus norvegicus [8] = assay: Hypolipidemic activity in Wistar rat assessed as reduction in plasma cholesterol level at 422 umol/kg/day administered through diet for 4 days; assay type: functional; conditions: 96 h; procedure, shortened: as §1
Rattus norvegicus [9] = assay: Increase in cholesterol level in Wistar rat liver at 351 umol/kg/day administered through diet for 4 days; assay type: ADME, organism-based; conditions: in vivo, po, 96 h
Rattus norvegicus [10] = assay: Hypolipidemic activity in Wistar rat assessed as reduction in plasma triglyceride level at 351 umol/kg/day administered through diet for 4 days; assay type: functional; conditions: 96 h
Procedure, shortened: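 Young male Wistar rats, 170-190 g at start, six per group, given compound mixed into Purina Lab Chow, fed ad libitum for 4 or 10 days. Daily dose calculated from food consumption and body weight. Rats bled by cardiac puncture at end of treatment. Plasma triglycerides determined by automated procedure. Expressed as percent reduction versus a concurrent untreated control group, Student's t test.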

Rattus norvegicus [11] = assay: Hypolipidemic activity in Wistar rat assessed as reduction in plasma cholesterol level at 351 umol/kg/day administered through diet for 4 days; assay type: functional; conditions: 96 h
Procedure, shortened: (§2)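 Young male Wistar rats, 170-190 g at start, in groups of six, given compound mixed into Purina Lab Chow ad libitum for 4 or 10 days as stated. Daily dose was calculated from food consumption and body weight. Plasma was taken by cardiac puncture at the end and cholesterol measured by automated procedure. Results are % reduction versus a concurrent untreated control group, with Student's t test.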

Rattus norvegicus [12] = assay: Increase in liver weight in Wistar rat at 351 umol/kg/day administered through diet for 4 days; assay type: ADME, organism-based; conditions: in vivo, po, 96 h
Rattus norvegicus [13] = assay: Hypolipidemic activity in Wistar rat assessed as reduction in plasma triglyceride level at 319 umol/kg/day administered through diet for 4 days; assay type: functional; conditions: 96 h
Procedure, shortened: (§3)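 Young male Wistar rats, 170-190 g initial weight, six per group, fed drug mixed thoroughly into Purina Lab Chow ad libitum for the stated days; daily dose calculated from food consumption and body weight. Bled by cardiac puncture at end; plasma cholesterol and triglycerides by automated procedures, expressed as percent reduction versus simultaneous untreated controls; Student's t test.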

Rattus norvegicus [14] = assay: Hypolipidemic activity in Wistar rat assessed as reduction in plasma cholesterol level at 319 umol/kg/day administered through diet for 4 days; assay type: functional; conditions: 96 h; procedure, shortened: as §2
Rattus norvegicus [15] = assay: Increase in cholesterol level in Wistar rat liver at 319 umol/kg/day administered through diet for 4 days; assay type: ADME, organism-based; conditions: in vivo, po, 96 h
Rattus norvegicus [16] = assay: Increase in liver weight in Wistar rat at 319 umol/kg/day administered through diet for 4 days; assay type: ADME, organism-based; conditions: in vivo, po, 96 h
Rattus norvegicus [17] = assay: Increase in liver weight in Wistar rat at 533 umol/kg/day administered through diet for 4 days; assay type: ADME, organism-based; conditions: in vivo, po, 96 h
Rattus norvegicus [18] = assay: Hypolipidemic activity in Wistar rat assessed as reduction in plasma triglyceride level at 533 umol/kg/day administered through diet for 4 days; assay type: functional; conditions: 96 h
Rattus norvegicus [19] = assay: Hypolipidemic activity in Wistar rat assessed as reduction in plasma cholesterol level at 533 umol/kg/day administered through diet for 4 days; assay type: functional; conditions: 96 h; procedure, shortened: as §1
Rattus norvegicus [20] = assay: Increase in cholesterol level in Wistar rat liver at 533 umol/kg/day administered through diet for 4 days; assay type: ADME, organism-based; conditions: in vivo, po, 96 h
Rattus norvegicus [21] = assay: Increase in cholesterol level in Wistar rat liver at 385 umol/kg/day administered through diet for 10 days; assay type: ADME, organism-based; conditions: in vivo, po, 240 h
Rattus norvegicus [22] = assay: Hypolipidemic activity in Wistar rat assessed as reduction in plasma cholesterol level at 204 umol/kg/day administered through diet for 10 days; assay type: functional; conditions: 240 h; procedure, shortened: as §2
Rattus norvegicus [23] = assay: Increase in liver weight in Wistar rat at 398 umol/kg/day administered through diet for 10 days; assay type: ADME, organism-based; conditions: in vivo, po, 240 h
Rattus norvegicus [24] = assay: Hypolipidemic activity in Wistar rat assessed as reduction in plasma triglyceride level at 398 umol/kg/day administered through diet for 10 days; assay type: functional; conditions: 240 h
Procedure, shortened: (§4)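 Young male Wistar rats (170-190 g initial weight), groups of six, fed test compound mixed into Purina Lab Chow ad libitum; daily dose calculated from food consumption and body weight. Bled by cardiac puncture at end of treatment; plasma triglycerides measured by automated procedure. Results given as percent reduction versus a simultaneous untreated control group, with significance by Student's t test.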

Rattus norvegicus [25] = assay: Hypolipidemic activity in Wistar rat assessed as reduction in plasma cholesterol level at 385 umol/kg/day administered through diet for 10 days; assay type: functional; conditions: 240 h; procedure, shortened: as §2
Rattus norvegicus [26] = assay: Hypolipidemic activity in Wistar rat assessed as reduction in plasma triglyceride level at 385 umol/kg/day administered through diet for 10 days; assay type: functional; conditions: 240 h; procedure, shortened: as §4
Rattus norvegicus [27] = assay: Hypolipidemic activity in Wistar rat assessed as reduction in plasma cholesterol level at 398 umol/kg/day administered through diet for 10 days; assay type: functional; conditions: 240 h; procedure, shortened: as §2
Rattus norvegicus [28] = assay: Increase in liver weight in Wistar rat at 385 umol/kg/day administered through diet for 10 days; assay type: ADME, organism-based; conditions: in vivo, po, 240 h
Rattus norvegicus [29] = assay: Hypolipidemic activity in Wistar rat assessed as reduction in plasma triglyceride level at 204 umol/kg/day administered through diet for 10 days; assay type: functional; conditions: 240 h; procedure, shortened: as §3
Rattus norvegicus [30] = assay: Increase in liver weight in Wistar rat at 204 umol/kg/day administered through diet for 10 days; assay type: ADME, organism-based; conditions: in vivo, po, 240 h
Rattus norvegicus [31] = assay: Increase in cholesterol level in Wistar rat liver at 398 umol/kg/day administered through diet for 10 days; assay type: ADME, organism-based; conditions: in vivo, po, 240 h
Rattus norvegicus [32] = assay: Increase in cholesterol level in Wistar rat liver at 204 umol/kg/day administered through diet for 10 days; assay type: ADME, organism-based; conditions: in vivo, po, 240 h

`CCCCCCCCCCCCCCOc1ccc(C(=O)O)s1` gave an inhibition in vivo at 441 µmol/kg (Rattus norvegicus [1]) of 54%, an inhibition in vivo at 441 µmol/kg (Rattus norvegicus [2]) of 83% and an Activity (Rattus norvegicus [3]) of 1%. The Activity (Rattus norvegicus [4]) was 4%.

With `CCCCCCCCCCCCCCCCOc1ccc(C(=O)OCC)cc1` the Activity (Rattus norvegicus [5]) was 9%, the inhibition in vivo at 422 µmol/kg (Rattus norvegicus [6]) was 29% and the Activity (Rattus norvegicus [7]) was 11%. The inhibition in vivo at 422 µmol/kg (Rattus norvegicus [8]) was 8%.

`CCCCCCCC/C=C/CCCCCCCCOc1ccc(C(=O)O)o1` gave an Activity (Rattus norvegicus [9]) of 11%, an inhibition in vivo at 351 µmol/kg (Rattus norvegicus [10]) of 26% and an inhibition in vivo at 351 µmol/kg (Rattus norvegicus [11]) of 4%. The Activity (Rattus norvegicus [12]) was 0%.

For `CCCCCCCCCCCCCOc1ccc(C(=O)O)o1`, the inhibition in vivo at 319 µmol/kg (Rattus norvegicus [13]) was 6%, the inhibition in vivo at 319 µmol/kg (Rattus norvegicus [14]) was 31% and the Activity (Rattus norvegicus [15]) was 3%. The Activity (Rattus norvegicus [16]) was 15%.

For `CCCCCCCCCCCCOc1ccc(C(=O)O)o1`, the Activity (Rattus norvegicus [17]) was 22%, the inhibition in vivo at 533 µmol/kg (Rattus norvegicus [18]) was 79% and the inhibition in vivo at 533 µmol/kg (Rattus norvegicus [19]) was 38%. For the same compound, the Activity (Rattus norvegicus [20]) was 0%.

With `CCCCCCCCCCCCCCCCOc1ccc(C(=O)OC)cc1` the Activity (Rattus norvegicus [21]) was 1%, the inhibition in vivo at 204 µmol/kg (Rattus norvegicus [22]) was 0% and the Activity (Rattus norvegicus [23]) was 12%. For the same compound, the inhibition in vivo at 398 µmol/kg (Rattus norvegicus [24]) was 40%, the inhibition in vivo at 385 µmol/kg (Rattus norvegicus [25]) was 20% and the inhibition in vivo at 385 µmol/kg (Rattus norvegicus [26]) was 63%. The inhibition in vivo at 398 µmol/kg (Rattus norvegicus [27]) was 14%, the Activity (Rattus norvegicus [28]) was 5% and the inhibition in vivo at 204 µmol/kg (Rattus norvegicus [29]) was 23%. It also gave an Activity (Rattus norvegicus [30]) of 10%, an Activity (Rattus norvegicus [31]) of 2% and an Activity (Rattus norvegicus [32]) of 0%.
